Converted amounts (≈) assume the structure as drawn.
Experiments:
Cytochrome P450 3A4 = Cytochrome P450 3A4 (Homo sapiens, UniProt P08684); assay: Inhibition of human recombinant CYP3A4 expressed in Escherichia coli cells; type: ADME
[1] = molecular target: Voltage-gated inwardly rectifying potassium channel KCNH2 (Homo sapiens, UniProt Q12809); assay: Inhibition of human ERG expressed in CHO cells by patch clamp assay; type: cell-based
Outline: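 Patch clamp (IonWorks) in CHO cells expressing hERG.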

[2] = Ratio of unbound fraction in brain to plasma in Sprague-Dawley rat; type: ADME, cell-free
Outline: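 Steady-state total brain/plasma ratio in Sprague-Dawley rats after 4 h constant-rate i.v. infusion, corrected by unbound fraction in brain (rat brain slices) and in plasma (equilibrium dialysis).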

Cannabinoid receptor 1 [3] = molecular target: T1, Cannabinoid receptor 1 (Homo sapiens, UniProt P21554); assay: Displacement of [3H]-CP55,940 from human CB1 receptor expressed in HEK293S cell membranes by scintillation counting analysis
T1 sequence (P21554 whole entry): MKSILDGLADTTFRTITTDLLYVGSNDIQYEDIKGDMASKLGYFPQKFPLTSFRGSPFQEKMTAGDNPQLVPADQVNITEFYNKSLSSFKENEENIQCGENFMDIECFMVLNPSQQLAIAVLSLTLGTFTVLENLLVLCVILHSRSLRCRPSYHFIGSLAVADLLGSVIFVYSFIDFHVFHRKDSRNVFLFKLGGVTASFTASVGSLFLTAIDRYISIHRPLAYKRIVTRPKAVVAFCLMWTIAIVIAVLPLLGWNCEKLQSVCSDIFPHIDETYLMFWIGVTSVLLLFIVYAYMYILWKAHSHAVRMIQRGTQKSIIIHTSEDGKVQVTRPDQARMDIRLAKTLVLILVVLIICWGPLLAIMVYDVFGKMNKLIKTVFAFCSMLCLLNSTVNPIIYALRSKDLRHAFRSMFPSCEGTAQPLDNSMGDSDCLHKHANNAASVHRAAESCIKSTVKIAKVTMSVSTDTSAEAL

[4] = Oral bioavailability in Sprague-Dawley rat at 10 umol/kg; type: ADME, organism-based; settings: in vivo
Outline: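 Sprague-Dawley rats given 10 µmol/kg p.o., with i.v. reference dose of 2 µmol/kg.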

Cannabinoid receptor 1 [5] = molecular target: T1, Cannabinoid receptor 1; assay: Agonist activity at human CB1 receptor expressed in HEK293S cell membranes after 1 hr by GTPgamma[35S] binding assay
[6] = Solubility of the compound in Hank's balanced saline solution at pH 7.4 after 24 hrs by HPLC analysis; type: physicochemical
Outline: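 Compound in DMSO added to Hanks balanced saline solution pH 7.4, shaken 24 h.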

Cannabinoid receptor 2 = Cannabinoid receptor 2 (Homo sapiens, UniProt P34972); assay: Displacement of [3H]-CP55,940 from human CB2 receptor expressed in Sf9 cell membranes by scintillation counting analysis
Sequence of Cannabinoid receptor 2 (P34972 whole entry): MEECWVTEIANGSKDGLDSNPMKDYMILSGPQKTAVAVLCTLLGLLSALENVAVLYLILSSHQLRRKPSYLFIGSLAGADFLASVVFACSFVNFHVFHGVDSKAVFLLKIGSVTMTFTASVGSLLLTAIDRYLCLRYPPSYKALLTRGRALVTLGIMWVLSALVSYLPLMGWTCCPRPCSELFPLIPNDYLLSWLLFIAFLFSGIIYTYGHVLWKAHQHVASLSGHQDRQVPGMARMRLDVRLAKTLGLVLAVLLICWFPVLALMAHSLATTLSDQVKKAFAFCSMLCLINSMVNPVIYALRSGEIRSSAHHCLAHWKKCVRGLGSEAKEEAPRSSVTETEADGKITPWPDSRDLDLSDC
Outline: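 Membranes from Sf9 cells expressing cloned hCB2 (baculovirus) in 50 mM Tris, 2.5 mM EDTA, 5 mM MgCl2, 0.5 mg/mL fatty-acid-free BSA, pH 7.4. 60 min at rt, GF/B filtration, scintillation counting. 10-point curves; IC50 mean of three independent experiments.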

[7] = Ratio of drug level in brain to plasma in Sprague-Dawley rat; type: ADME, cell-free; settings: for Kp: Sprague-Dawley, brain and plasma, read-out: BPR
Outline: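 Total brain-to-plasma ratio from in vivo Sprague-Dawley rat samples, compound given as 4 h constant-rate i.v. infusion to steady state.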

Caco-2 = assay: (§1) Apparent permeability from apical to basolateral side in human Caco2 cells at pH 7.4; type: ADME, cell-based; settings: Caco-2, pH 7.4
Outline: (§2)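 Caco-2 monolayers at pH 7.4, apparent permeability measured for apical-to-basolateral transport.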

Cytochrome P450 2C9 = Cytochrome P450 2C9 (Homo sapiens, UniProt P11712); assay: Inhibition of human recombinant CYP2C9 expressed in Escherichia coli cells; type: ADME
Sequence of Cytochrome P450 2C9 (P11712 whole entry): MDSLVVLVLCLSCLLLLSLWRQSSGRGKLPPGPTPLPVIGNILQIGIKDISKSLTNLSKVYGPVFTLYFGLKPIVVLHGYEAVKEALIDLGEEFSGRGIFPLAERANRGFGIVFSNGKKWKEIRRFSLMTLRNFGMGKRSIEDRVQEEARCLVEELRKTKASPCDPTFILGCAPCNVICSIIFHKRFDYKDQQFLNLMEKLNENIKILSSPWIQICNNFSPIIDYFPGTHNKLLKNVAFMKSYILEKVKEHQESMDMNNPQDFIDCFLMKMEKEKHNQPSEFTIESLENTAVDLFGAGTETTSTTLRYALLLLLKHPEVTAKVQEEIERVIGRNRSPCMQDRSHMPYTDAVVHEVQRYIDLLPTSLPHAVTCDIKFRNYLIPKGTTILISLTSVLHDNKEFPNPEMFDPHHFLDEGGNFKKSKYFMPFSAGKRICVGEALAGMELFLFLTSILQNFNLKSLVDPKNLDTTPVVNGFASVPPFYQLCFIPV

[8] = Clearance in Sprague-Dawley rat at 2 umol/kg, iv; type: ADME, organism-based; settings: in vivo
Outline: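 Sprague-Dawley rats given 2 µmol/kg i.v.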

Cannabinoid receptor 1 [9] = molecular target: T1, Cannabinoid receptor 1; assay: Agonist activity at human CB1 receptor expressed in HEK293S cell membranes after 1 hr by GTPgamma[35S] binding assay relative to WIN 55,212-2
Outline: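 HEK293S membranes with cloned human CB1 (5 µg protein/well) in Hepes buffer pH 7.4, 100 mM NaCl, 5 mM MgCl2, 1 mM EDTA, 0.1% BSA, 15 µM GDP final. GTPγ[35S] added to start, 1 h at rt, filtered, counted. Basal from 8 wells; maximum from 8 wells with 10 µM reference agonist. Emax expressed as % of that reference. 10-point curves; mean of three experiments.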

[10] = Lipophilicity, log D of the compound; settings: octanol/water
[11] = as §1; type: ADME, cell-based; settings: Caco-2, pH 7.4; outline: as §2
[12] = Agonist activity at dog CB1 receptor expressed in HEK293S cell membranes after 1 hr by GTPgamma[35S] binding assay; design: species or system Canis lupus familiaris
Outline: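 Dog CB1 stably expressed in HEK293S membranes, handled as for human CB1: Hepes buffer pH 7.4 with 100 mM NaCl, 5 mM MgCl2, 1 mM EDTA, 0.1% BSA, 15 µM GDP (final); 5 µg protein/well; GTPγ[35S] tracer; 1 h at rt; filtration and scintillation counting; 10-point curves; mean of three independent experiments.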

Canis familiaris [13] = assay: Inhibition of transient lower esophageal sphincter relaxations in dog at 2 umol/kg dosed intragastrically measured after 10 mins; type: functional; settings: Canis lupus familiaris, po
Canis familiaris [14] = assay: Inhibition of transient lower esophageal sphincter relaxations in dog at 1 umol/kg dosed measured after 10 mins; type: functional; settings: Canis lupus familiaris
Canis familiaris [15] = assay: Inhibition of transient lower esophageal sphincter relaxations in intragastrically dosed dog; type: functional, organism-based; settings: Canis lupus familiaris
Outline: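 Dogs with esophagostomy and water-perfused Dentsleeve manometry (gastric, LES, esophageal pressures). Dosed intragastrically 30 min before start; TLESRs counted over 45 min. TLESR: LES pressure falls >1 mmHg/s to <2 mmHg above gastric, lasting >1 s, no swallow within 2 s before. Each dog its own control against five prior control runs; mean ± S.E.M.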

Sequence of Cytochrome P450 3A4 (P08684 whole entry): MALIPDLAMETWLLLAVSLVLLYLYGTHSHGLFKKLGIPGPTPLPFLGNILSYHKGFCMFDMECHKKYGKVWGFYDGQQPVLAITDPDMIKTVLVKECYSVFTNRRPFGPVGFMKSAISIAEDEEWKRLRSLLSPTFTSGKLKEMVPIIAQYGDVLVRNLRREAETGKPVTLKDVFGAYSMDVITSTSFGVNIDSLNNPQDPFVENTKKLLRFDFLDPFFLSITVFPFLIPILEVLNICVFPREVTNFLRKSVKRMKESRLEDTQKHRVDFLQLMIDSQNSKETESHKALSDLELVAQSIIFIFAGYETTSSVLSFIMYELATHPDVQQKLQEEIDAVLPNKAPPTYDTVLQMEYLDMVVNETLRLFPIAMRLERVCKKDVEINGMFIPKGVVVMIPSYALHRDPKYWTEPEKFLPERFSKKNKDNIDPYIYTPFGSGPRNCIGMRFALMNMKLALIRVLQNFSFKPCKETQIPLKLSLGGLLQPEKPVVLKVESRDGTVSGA
Sequence of Voltage-gated inwardly rectifying potassium channel KCNH2 (Q12809 whole entry): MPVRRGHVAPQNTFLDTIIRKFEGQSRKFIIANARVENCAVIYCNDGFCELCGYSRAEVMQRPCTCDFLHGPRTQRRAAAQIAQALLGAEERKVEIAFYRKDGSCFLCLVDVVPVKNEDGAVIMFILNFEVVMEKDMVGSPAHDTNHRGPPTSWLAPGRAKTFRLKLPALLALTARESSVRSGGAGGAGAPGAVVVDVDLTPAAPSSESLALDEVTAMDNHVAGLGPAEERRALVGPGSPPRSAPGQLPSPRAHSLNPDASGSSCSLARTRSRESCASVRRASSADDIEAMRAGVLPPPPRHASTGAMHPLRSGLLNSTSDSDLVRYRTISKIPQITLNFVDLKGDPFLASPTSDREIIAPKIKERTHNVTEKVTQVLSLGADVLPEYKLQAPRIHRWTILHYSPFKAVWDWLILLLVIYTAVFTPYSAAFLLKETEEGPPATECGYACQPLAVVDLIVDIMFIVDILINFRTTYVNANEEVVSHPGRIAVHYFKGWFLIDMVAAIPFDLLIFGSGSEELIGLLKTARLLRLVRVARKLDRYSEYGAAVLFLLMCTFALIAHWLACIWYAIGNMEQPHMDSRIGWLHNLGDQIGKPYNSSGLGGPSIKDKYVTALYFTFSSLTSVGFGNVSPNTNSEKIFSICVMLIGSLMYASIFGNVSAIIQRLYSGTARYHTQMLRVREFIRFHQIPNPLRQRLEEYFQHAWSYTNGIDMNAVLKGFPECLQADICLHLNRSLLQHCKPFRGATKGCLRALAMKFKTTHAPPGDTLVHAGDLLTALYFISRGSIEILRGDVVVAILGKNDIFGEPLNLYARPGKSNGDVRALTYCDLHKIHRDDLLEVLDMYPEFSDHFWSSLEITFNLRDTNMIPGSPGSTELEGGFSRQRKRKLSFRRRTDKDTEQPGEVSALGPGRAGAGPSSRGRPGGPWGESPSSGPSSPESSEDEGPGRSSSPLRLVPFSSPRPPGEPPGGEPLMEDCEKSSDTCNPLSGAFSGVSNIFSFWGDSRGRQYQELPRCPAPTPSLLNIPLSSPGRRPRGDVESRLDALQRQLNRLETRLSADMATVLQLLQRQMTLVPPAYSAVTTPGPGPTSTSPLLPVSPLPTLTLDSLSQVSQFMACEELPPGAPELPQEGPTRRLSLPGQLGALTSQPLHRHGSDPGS

Structure (SMILES)	IC50 (Cannabinoid receptor 1 [3]) [µM]	EC50 (Cannabinoid receptor 1 [5]) [µM]	IC50 (Cannabinoid receptor 2) [µM]	Emax (Cannabinoid receptor 1 [9]) [%]	logD [10]	also measured
C[S+]([O-])Cc1ccc(C(=O)Nc2nccnc2C(=O)NCC2CCC2)c2ccccc12 (stereo in doubt; 18f) [listing 1 of 2 here]	0.047	0.12	0.3			IC50 (Cytochrome P450 3A4): > 20 µM; IC50 [1]: 17 µM; BPR [2]: 0.03; bioavailability [4]: 52%; solubility at 24 h [6]: 87 µM (≈ 38 µg/mL); BPR ([7]; brain): 0.022; Papp (Caco-2): 20 ×10⁻⁶ cm/s; IC50 (Cytochrome P450 2C9): > 20 µM; clearance [8]: 26 mL/min/kg
CS(=O)(=O)Cc1ccc(C(=O)Nc2cccnc2C(=O)NCC2CCC2)c2ccccc12	240	0.26		77		
COc1ccc(NC(=O)c2ccc(Cn3ccnn3)c3ccccc23)c(C(=O)NCC2CCC2)n1	0.00097	0.0013		54	5.7	BPR [2]: 0.093; Kp [7]: 0.31; Papp A→B [11]: 0.96 ×10⁻⁶ cm/s
O=C(NCC1CCC1)c1ncccc1NC(=O)c1ccc(Cn2ccnn2)c2ccccc12	0.71	0.0014	0.065	110	5.3	
O=C(NCC1CCOCC1)c1ncccc1NC(=O)c1cccc2nccnc12	> 9.9		> 10		2.5	
O=C(NCC1CCOCC1)c1ncccc1NC(=O)c1ccc(C(=O)O)c2ccccc12	> 10000		> 10			
COCc1ccc(C(=O)Nc2cccnc2C(=O)NCC2CCC2)c2ccccc12		0.0059	0.019	110		
O=C(NCC1CCC1)c1ncccc1NC(=O)c1ccc(Cn2cccc2)c2ccccc12		0.17	0.34	82		
C[S+]([O-])Cc1ccc(C(=O)Nc2nccnc2C(=O)NCC2CCC2)c2ccccc12 (single isomer, unassigned) [listing 1 of 2 here]	0.037	0.032			2.7	BPR [2]: 0.011; Kp [7]: 0.02; Papp (Caco-2): 9 ×10⁻⁶ cm/s
C[S+]([O-])Cc1ccc(C(=O)Nc2nccnc2C(=O)NCC2CCC2)c2ccccc12 (stereo in doubt; 18f) [listing 2 of 2 here]				120		
COc1ccc(NC(=O)c2ccnc3ccccc23)c(C(=O)NCC2CCC2)n1	15	0.016	0.1	51	5.9	
O=C(NCC1CCC1)c1ncccc1NC(=O)c1cccc2cccnc12	0.32		0.36		5.5	
C[S+]([O-])Cc1ccc(C(=O)Nc2cccnc2C(=O)NCC2CCOCC2)c2ccccc12 (stereo not drawn)	0.049	0.087	2.5	110	2.8	IC50 (Cytochrome P450 3A4): > 20 µM; IC50 [1]: > 32 µM; BPR [2]: 0.01; bioavailability [4]: 31%; solubility at 24 h [6]: 79 µM (≈ 36.8 µg/mL); Kp [7]: 0.018; Papp A→B [11]: 23 ×10⁻⁶ cm/s; IC50 (Cytochrome P450 2C9): 19 µM; clearance [8]: 14 mL/min/kg
O=C(NCC1CCC1)c1ncccc1NC(=O)c1ccc(Cn2cccn2)c2ccccc12	13	0.023	0.069	93	6.2	
C[S+]([O-])Cc1ccc(C(=O)Nc2nccnc2C(=O)NCC2CCC2)c2ccccc12 (single isomer, unassigned) [listing 2 of 2 here]				110		
O=C(NCC1CCOCC1)c1ncccc1NC(=O)c1cccc2ccccc12	0.031	0.081	0.26	110	5.1	Kp [7]: 3
C[S@+]([O-])Cc1ccc(C(=O)Nc2cccnc2C(=O)NCC2CCOCC2)c2ccccc12	0.6				2.9	Papp A→B [11]: 0.61 ×10⁻⁶ cm/s
O=C(NCC1CCC1)c1ncccc1NC(=O)c1ccc(Cn2ccnc2)c2ccccc12		0.04	0.33	100		

Structure (SMILES)	IC50 (Cannabinoid receptor 1 [3]) [µM]	EC50 (Cannabinoid receptor 1 [5]) [µM]	IC50 (Cannabinoid receptor 2) [µM]	Emax (Cannabinoid receptor 1 [9]) [%]	logD [10]	also measured
O=C(NCC1CCCCC1)c1cc(Cl)ccc1NC(=O)c1cccc2ccccc12	0.16	0.26	1.8	77	7.8	
C[S+]([O-])Cc1ccc(C(=O)Nc2ccc(OCCOCCO)nc2C(=O)NCC2CCC2)c2ccccc12 (stereo not drawn)	0.0072	0.0051	0.5	120	3.2	IC50 (Cytochrome P450 3A4): 5.5 µM; EC50 [12]: 0.003 µM; BPR [2]: 0.023; inhibition in vivo at 2 µmol/kg (Canis familiaris [13]): 31.7%; inhibition in vivo at 1 µmol/kg (Canis familiaris [14]): 5.9%; inhibition (Canis familiaris [15]): Dose-dependent effect; Kp [7]: 0.02; Papp A→B [11]: 26 ×10⁻⁶ cm/s; IC50 (Cytochrome P450 2C9): 6.7 µM
CN(C)Cc1ccc(C(=O)Nc2cccnc2C(=O)NCC2CCC2)c2ccccc12		0.18	0.19	100		
C[S+]([O-])Cc1ccc(C(=O)Nc2cccnc2C(=O)NCC2CCC2)c2ccccc12 (stereo not drawn)	7	0.0059		110	4.6	
O=C(NCC1CCC1)c1nc(OCCOCCO)ccc1NC(=O)c1ccnc2ccccc12	10	0.014	1.2	130	4.1	
O=C(NCC1CCCCC1)c1cnccc1NC(=O)c1cccc2ccccc12	1.4		9		6.1	
O=C(NCC1CCC1)c1ncccc1NC(=O)c1cccc2cnccc12	0.22		0.038		5.1	
O=C(Nc1cccnc1C(=O)NCC1CCOCC1)c1cccc2c1OCCO2	1.2		5.7		3.8	
O=C(NCC1CCCCC1)c1cccnc1NC(=O)c1cccc2ccccc12	> 10		> 10		4.7	
C[S@@+]([O-])Cc1ccc(C(=O)Nc2cccnc2C(=O)NCC2CCOCC2)c2ccccc12	0.021	0.031		100	2.9	BPR [2]: 0.03; Kp [7]: 0.031; Papp A→B [11]: 26 ×10⁻⁶ cm/s
O=C(NCC1CCC1)c1ncccc1NC(=O)c1cccc2ccccc12	0.0061	0.023	0.026	110		
O=C(Nc1cccnc1C(=O)NCC1CCOCC1)c1ccc2ncsc2c1	> 6.7		> 10		3.5	
O=C(NCC1CCCCC1)c1ccncc1NC(=O)c1cccc2ccccc12	3.6		> 8.9		5.5	
O=C(NCC1CCCCC1)c1nccnc1NC(=O)c1cccc2ccccc12	0.091	0.48	1.4	120		
O=C(NCC1CCC1)c1nc(OCCO)ccc1NC(=O)c1ccnc2ccccc12	73	0.12	2.5	51	4	
O=C(NCC1CCC1)c1ncccc1NC(=O)c1ccnc2ccccc12	0.028	0.079	0.082	94		
O=C(NCC1CCCCC1)c1ncccc1NC(=O)c1cccc2ccccc12	0.01	0.024	0.11	110	8.1	
